In article PMC5030192 (International journal of pharmaceutics, 2016):
Converted amounts (≈) assume the structure as drawn. Square brackets hold non-standard residues; d marks the D form. Peptide text beside a SMILES is read from it. Sar = CNCC(=O)O

How the values were obtained:
[1] = Solubility studies in distilled deionized water; format: physicochemical; conditions: thermodynamic from solid
P-gp = P-gp (Homo sapiens, UniProt P08183); experiment: [3H]-LPV cellular uptake in MDCK-MDR1 cells; format: cell-based
Chain of P-gp (P08183 whole entry): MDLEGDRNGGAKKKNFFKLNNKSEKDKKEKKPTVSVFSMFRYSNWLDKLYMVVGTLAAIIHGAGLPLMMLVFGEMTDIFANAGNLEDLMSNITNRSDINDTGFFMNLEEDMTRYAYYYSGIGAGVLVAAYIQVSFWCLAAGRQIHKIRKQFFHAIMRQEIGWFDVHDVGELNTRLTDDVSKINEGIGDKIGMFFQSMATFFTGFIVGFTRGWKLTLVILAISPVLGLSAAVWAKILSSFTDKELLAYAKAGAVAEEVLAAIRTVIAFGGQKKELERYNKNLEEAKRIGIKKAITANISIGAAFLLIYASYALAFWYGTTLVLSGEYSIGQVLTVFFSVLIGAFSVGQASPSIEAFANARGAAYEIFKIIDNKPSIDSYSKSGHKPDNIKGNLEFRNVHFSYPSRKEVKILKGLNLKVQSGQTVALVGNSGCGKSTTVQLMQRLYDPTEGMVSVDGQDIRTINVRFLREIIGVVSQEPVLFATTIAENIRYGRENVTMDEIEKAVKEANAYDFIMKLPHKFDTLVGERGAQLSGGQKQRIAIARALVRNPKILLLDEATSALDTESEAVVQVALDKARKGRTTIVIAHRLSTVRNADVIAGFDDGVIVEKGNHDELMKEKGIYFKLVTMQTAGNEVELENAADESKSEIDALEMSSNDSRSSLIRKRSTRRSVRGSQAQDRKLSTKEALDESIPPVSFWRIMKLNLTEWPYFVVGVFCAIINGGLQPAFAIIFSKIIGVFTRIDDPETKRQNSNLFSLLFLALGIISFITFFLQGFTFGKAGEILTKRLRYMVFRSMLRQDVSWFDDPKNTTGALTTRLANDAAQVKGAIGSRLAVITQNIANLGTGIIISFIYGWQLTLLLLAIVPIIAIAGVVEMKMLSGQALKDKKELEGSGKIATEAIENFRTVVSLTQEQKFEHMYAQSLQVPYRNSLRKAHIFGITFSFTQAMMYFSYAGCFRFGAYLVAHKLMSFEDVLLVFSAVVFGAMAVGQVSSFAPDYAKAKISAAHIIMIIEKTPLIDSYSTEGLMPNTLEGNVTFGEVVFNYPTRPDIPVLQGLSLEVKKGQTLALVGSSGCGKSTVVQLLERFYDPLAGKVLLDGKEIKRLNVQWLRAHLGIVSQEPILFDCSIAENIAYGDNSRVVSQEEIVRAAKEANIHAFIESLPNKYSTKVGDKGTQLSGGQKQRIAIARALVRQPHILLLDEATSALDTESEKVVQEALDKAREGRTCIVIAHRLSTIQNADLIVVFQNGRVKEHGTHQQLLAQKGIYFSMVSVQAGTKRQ

MRP2 = MRP2 (Homo sapiens, UniProt Q92887); experiment: [3H]-LPV cellular uptake in MDCK-MRP2 cells; format: cell-based
Chain of MRP2 (Q92887 whole entry): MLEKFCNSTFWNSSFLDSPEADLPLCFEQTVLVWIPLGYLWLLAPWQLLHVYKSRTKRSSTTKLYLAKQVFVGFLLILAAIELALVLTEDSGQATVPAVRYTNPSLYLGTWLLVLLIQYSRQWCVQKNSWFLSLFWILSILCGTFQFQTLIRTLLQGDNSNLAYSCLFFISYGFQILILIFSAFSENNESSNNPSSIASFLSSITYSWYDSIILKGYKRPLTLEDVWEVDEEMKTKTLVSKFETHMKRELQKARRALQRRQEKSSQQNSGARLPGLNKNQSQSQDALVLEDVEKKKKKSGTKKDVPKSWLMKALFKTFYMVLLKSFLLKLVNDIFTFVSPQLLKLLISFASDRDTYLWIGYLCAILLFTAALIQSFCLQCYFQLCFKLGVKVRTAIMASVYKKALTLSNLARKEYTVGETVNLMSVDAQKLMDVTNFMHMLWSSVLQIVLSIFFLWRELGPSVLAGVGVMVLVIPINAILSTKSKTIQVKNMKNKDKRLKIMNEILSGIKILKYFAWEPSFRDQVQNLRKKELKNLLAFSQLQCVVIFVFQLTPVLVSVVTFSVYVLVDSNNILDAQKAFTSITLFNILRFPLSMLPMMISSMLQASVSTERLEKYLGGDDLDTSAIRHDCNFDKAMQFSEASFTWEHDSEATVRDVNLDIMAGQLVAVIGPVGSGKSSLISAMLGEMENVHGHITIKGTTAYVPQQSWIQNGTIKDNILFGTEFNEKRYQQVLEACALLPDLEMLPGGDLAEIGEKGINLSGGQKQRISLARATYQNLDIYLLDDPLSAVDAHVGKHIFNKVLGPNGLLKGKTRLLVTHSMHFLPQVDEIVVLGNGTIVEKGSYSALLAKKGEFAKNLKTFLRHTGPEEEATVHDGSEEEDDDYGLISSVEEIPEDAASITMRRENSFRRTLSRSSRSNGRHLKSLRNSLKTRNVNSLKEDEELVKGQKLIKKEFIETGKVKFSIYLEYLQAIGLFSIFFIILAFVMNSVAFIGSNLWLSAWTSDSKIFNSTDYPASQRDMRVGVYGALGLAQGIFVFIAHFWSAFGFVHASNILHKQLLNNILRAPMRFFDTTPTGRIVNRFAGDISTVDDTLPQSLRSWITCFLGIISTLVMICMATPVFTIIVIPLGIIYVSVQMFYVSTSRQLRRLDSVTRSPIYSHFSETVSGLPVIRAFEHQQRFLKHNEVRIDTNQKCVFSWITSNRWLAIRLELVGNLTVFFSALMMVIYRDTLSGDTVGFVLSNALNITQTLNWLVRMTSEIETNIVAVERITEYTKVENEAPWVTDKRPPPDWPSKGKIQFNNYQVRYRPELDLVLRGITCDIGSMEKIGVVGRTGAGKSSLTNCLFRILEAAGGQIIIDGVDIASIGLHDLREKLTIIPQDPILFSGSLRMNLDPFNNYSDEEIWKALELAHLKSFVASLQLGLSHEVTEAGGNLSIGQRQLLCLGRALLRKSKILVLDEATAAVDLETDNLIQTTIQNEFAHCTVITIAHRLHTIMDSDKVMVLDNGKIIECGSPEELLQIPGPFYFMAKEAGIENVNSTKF

PepT1 = experiment: [3H]-GlySar uptake, interaction with peptide transporter; format: cell-based
Procedure, shortened: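 Monolayers grown to 80–90% confluency (6–7 days after seeding 3 × 10⁶ cells) were washed thrice in DPBS pH 7.4 at 37°C. They were then incubated 30 min at 37°C with [3H]-GlySar in DPBS plus test compound (25µM) or cold GlySar (10mM). Ice-cold stop wash, lysis in 0.1% Triton-X/0.3% NaOH overnight, scintillation counting; uptake normalised to protein. n=4, mean ± S.D., Student t-test.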

PHT1 = experiment: [3H]-His uptake, interaction with peptide/histidine transporter; format: cell-based; conditions: 25µM; MDCK-MDR1, MDCK-MRP2, Caco-2
[2] = ref Patel, 2014, cited from earlier work
MDCKII-WT cells = experiment: MTS based cytotoxicity assay

In the case of `Cc1cccc(C)c1OCC(=O)N[C@@H](Cc1ccccc1)[C@@H](O)C[C@H](Cc1ccccc1)NC(=O)[C@H](C(C)C)N1CCCNC1=O` [LPV, Lopinavir], the solubility at 24 h [1] is reported as 49 ± 3 µg/mL (≈ 77.9 µM), the “[3H]-LPV uptake with increasing concentrations of unlabelled compound” value (P-gp) is reported as “dramatically elevated” and the “[3H]-LPV uptake with increasing concentrations of unlabelled compound” value (MRP2) is reported as “dramatically elevated”. For the same compound, the “variation in [3H]-GlySar uptake in presence of compound” value (PepT1; 25µM, MDCK-MDR1, MDCK-MRP2, Caco-2) was “no such variation”, the “variation in [3H]-L-His uptake in presence of compound” value (PHT1) was “no such variation” and the “mean residential time (MRT)” value ([2]; LPV itself dosed orally, rats) was 188 min. The “mean residential time (MRT) of regenerated LPV” value ([2]; regenerated after oral Val-Ile-LPV, rats) was 604 min, the “Area under the curve (AUC) of administered compound” value ([2]; single oral dose, Sprague Dawley rats) was 177 ± 5 µmol·min/L and the “reduction in number of viable cells” value (MDCKII-WT cells; 100 µM, 4h incubation, MDCK-WT cells) was “Approximately 13%”. For the same compound, the “reduction in number of viable cells / cell viability” value (MDCKII-WT cells; 200 µM, 4h incubation, MDCK-WT cells) was about 36% and the Cytotoxicity (MDCKII-WT cells; 5–50 µM, 4h incubation, MDCK-WT cells) was “no cytotoxic effects”.

With `CN(CC(=O)O)C(=O)CN` [GlySar, Glycylsarcosine] (H-Gly-[Sar]-OH) the “reduction in [3H]-GlySar uptake” value (PepT1; all cell lines (MDCK-MDR1, MDCK-MRP2, Caco-2), prodrug 25µM, cold GlySar 10mM) was 75%.

With `CC(C)(C)CC(C)(C)c1ccc(OCCO)cc1` [Triton-X] the “decrease in absorbance compared to negative control” value (MDCKII-WT cells; 0.1% Triton-X, positive control) was “about 70%”.
